≈ marks a conversion by molar mass, not a printed value.
How the values were obtained:
[1] = tested on: Escherichia coli; experiment: Synergistic antibacterial activity against Escherichia coli TG1 transformed with IncX3 plasmid expressing blaNDM-1 assessed as ratio of negative logarithm of fractional inhibitory concentration index to non-hydrogen atom in presence of meropenem incubated for overnight by CLSI protocol based assay; assay type: functional; settings: time 12 hrs
Method in brief: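 In E. coli TG1 carrying the IncX3 blaNDM-1 plasmid, the FIC index was taken from overnight CLSI-based MICs of compound, meropenem and their 1:1 mass mixture, read by eye. Synergistic efficiency = −ln(FIC index) divided by the number of non-hydrogen atoms. At least triplicate assays.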

[2] = tested on: Escherichia coli; experiment: Synergistic antibacterial activity against Escherichia coli TG1 transformed with IncX3 plasmid expressing blaNDM-1 assessed as fractional inhibitory concentration index in presence of meropenem incubated for overnight by CLSI protocol based assay; assay type: functional; settings: time 12 hrs
Method in brief: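 FIC index from MICs of compound alone, meropenem alone, and the 1:1 (mass) compound–meropenem combination, read by eye after overnight incubation in a CLSI-based assay. FIC index = MICcombo/MICcpd + MICcombo/MICMem. FIC index ≤0.5 counted as synergy. At least triplicate assays. Clinical NDM-1 isolates for 17-39; E. coli TG1 carrying the IncX3 blaNDM-1 plasmid for 15.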

[3] = Growth inhibition of Escherichia coli TG1 transformed with IncX3 plasmid expressing blaNDM-1 incubated for overnight by CLSI protocol based assay; settings: 12 h
[4] = tested on: Escherichia coli; experiment: Potentiation of meropenem-induced antibacterial activity against Escherichia coli TG1 transformed with IncX3 plasmid expressing blaNDM-1 assessed as bacterial growth inhibition by measuring meropenem MIC incubated for overnight by CLSI protocol based assay; assay type: functional; settings: time 12 hrs
[5] = Inhibition of bacterial VIM-1; set-up: species or system Bacteria
[6] = Competitive inhibition of recombinant bacterial His6-tagged TEV protease site linked NDM-1 (32 to […] residues) expressed in Escherichia coli BL21 (DE3); set-up: species or system Bacteria
[7] = Inhibition of recombinant bacterial NDM-1 by fluorogenic assay; set-up: species or system Bacteria
[8] = Covalent inhibition of bacterial NDM-1; set-up: species or system Bacteria

IC50 [6]	IC50 [7]	Ki [8]	SMILES	Ratio [1]	fractional inhibitory concentration index (FICI) [2]	MIC [3]	MIC [4]	IC50 [5]
			CC(C)(C)CC(=O)NCCn1[se]c2ccccc2c1=O	0.084	0.188	>= 128 ug ml-1	8 µg/mL	
			O=C(O)c1cccc(-n2[se]c3ccccc3c2=O)c1	0.052	0.375	32 µg/mL (≈ 101 µM)	8 µg/mL	
			COP(=O)(NCCn1[se]c2ccccc2c1=O)OC	0.084	0.188	>= 128 ug ml-1	8 µg/mL	
			O=C(O)Cn1[se]c2ccccc2c1=O	0.091	0.281	8 µg/mL (≈ 31.2 µM)	2 µg/mL	
			O=c1c2ccccc2[se]n1Cc1ccccc1	0.058	0.375	32 µg/mL (≈ 111 µM)	8 µg/mL	
			O=c1c2ccccc2[se]n1-c1ccc(Cl)cc1	0.139	0.094	>= 128 ug ml-1	4 µg/mL	
			COc1ccc(-n2[se]c3ccccc3c2=O)cc1Cl	0.015	0.75	>= 128 ug ml-1	32 µg/mL	
			CC1CN(CCn2[se]c3ccccc3c2=O)CC(C)O1 (stereo not given)	0.049	0.375	>= 128 ug ml-1	16 µg/mL	
			O=C(O)[C@@H]1SC[C@H]2CS[C@H](CS)N21					23 µM
			O=c1c2ccccc2[se]n1S(=O)(=O)c1ccc(Cl)cc1	0.049	0.375	>= 128 ug ml-1	16 µg/mL	
			O=c1c2ccccc2[se]n1CCCn1ccnc1	0.054	0.375	>= 128 ug ml-1	16 µg/mL	
			O=C(O)c1ccc(-n2[se]c3ccccc3c2=O)cc1	0.109	0.125	64 µg/mL (≈ 201 µM)	4 µg/mL	
700 nM			O=C(O)[C@H]1CCCCN1C(=O)C(CS)Cc1ccccc1 (mixture of isomers)					
			CC(C)(OC(=O)NCCCn1[se]c2ccccc2c1=O)C(F)(F)F	0.07	0.188	>= 128 ug ml-1	8 µg/mL	
			O=C(NCCn1[se]c2ccccc2c1=O)OCc1ccccc1	0.043	0.375	>= 128 ug ml-1	16 µg/mL	
			C#CCn1[se]c2ccccc2c1=O	0.107	0.25	64 µg/mL (≈ 271 µM)	8 µg/mL	
			COc1ccc(Cn2[se]c3ccccc3c2=O)cc1	0.088	0.188	>= 128 ug ml-1	8 µg/mL	
			CCCC[n+]1ccn(CCCn2[se]c3ccccc3c2=O)c1	0.076	0.188	>= 128 ug ml-1	8 µg/mL	
			Cl.NCCn1[se]c2ccccc2c1=O	-0.005	1.063	4 µg/mL	4 µg/mL	
			CCN(CC)CCCC(C)n1[se]c2ccccc2c1=O (stereo not given)	0.084	0.188	>= 128 ug ml-1	8 µg/mL	
			O=c1c2ccccc2[se]n1C1CCCCC1	0.087	0.25	64 µg/mL (≈ 228 µM)	8 µg/mL	
			O=c1c2ccccc2[se]n1Cc1cccc(-c2ccccc2)c1	0.043	0.375	>= 128 ug ml-1	16 µg/mL	
			CCN1CCC[C@H]1Cn1[se]c2ccccc2c1=O	0.039	0.5	64 µg/mL (≈ 207 µM)	16 µg/mL	
			C[C@H](C(=O)N[C@H](C)C(=O)O)n1[se]c2ccccc2c1=O	0.049	0.375	>= 128 ug ml-1	16 µg/mL	
			O=C1N[Se]c2ccccc2C(=O)N1	0.107	0.25	64 µg/mL (≈ 265 µM)	8 µg/mL	

IC50 [6]	IC50 [7]	Ki [8]	SMILES	Ratio [1]	fractional inhibitory concentration index (FICI) [2]	MIC [3]	MIC [4]	IC50 [5]
			C[C@@H](O)[C@H]1C(=O)N2C(C(=O)O)=C(S[C@@H]3CN[C@H](C(=O)N(C)C)C3)[C@H](C)[C@H]12 [MEROPENEM]			64 µg/mL (≈ 167 µM)		
			COc1ccc(-n2[se]c3ccccc3c2=O)cc1	0.054	0.375	>= 128 ug ml-1	16 µg/mL	
			O=C(NCCn1[se]c2ccccc2c1=O)c1ccccc1	0.047	0.375	>= 128 ug ml-1	16 µg/mL	
			CC(C)(C)OC(=O)NCCCn1[se]c2ccccc2c1=O	0.08	0.188	>= 128 ug ml-1	8 µg/mL	
			O=c1c2ccccc2[se]n1CCO	0.022	0.75	32 µg/mL (≈ 132 µM)	16 µg/mL	
	4 nM		NCCNCc1ccc(C(=O)N[C@H]2Cc3cccc(C(=O)O)c3O[B-]2(O)O)cc1					
			CC(C)c1ccc(-n2[se]c3ccccc3c2=O)cc1	0.052	0.375	>= 128 ug ml-1	16 µg/mL	
			Cl.NCCCn1[se]c2ccccc2c1=O	0.091	0.281	8 µg/mL	2 µg/mL	
			O=C(NCCn1[se]c2ccccc2c1=O)c1cccs1	0.084	0.188	>= 128 ug ml-1	8 µg/mL	
			COc1cccc(C(=O)n2[se]c3ccccc3c2=O)c1	0.084	0.188	>= 128 ug ml-1	8 µg/mL	
			CN(C)CCn1[se]c2ccccc2c1=O	0.065	0.375	>= 128 ug ml-1	16 µg/mL	
			O=c1c2ccccc2[se]n1CCN1CCOCC1	0.039	0.5	64 µg/mL (≈ 206 µM)	16 µg/mL	
			CCN(CC)CCn1[se]c2ccccc2c1=O	0.041	0.5	64 µg/mL (≈ 215 µM)	16 µg/mL	
			CC(C)(CC(=O)NCCn1[se]c2ccccc2c1=O)C(F)(F)F	0.073	0.188	>= 128 ug ml-1	8 µg/mL	
		2.3 mM	N[C@@H](C(=O)N[C@@H]1C(=O)N2C(C(=O)O)=C(Cl)CS[C@H]12)c1ccccc1 [CEFACLOR ANHYDROUS]					
			O=C(NCCn1[se]c2ccccc2c1=O)c1ccc(F)cc1F	0.013	0.75	>= 128 ug ml-1	32 µg/mL	
			CCN1CCC[C@@H]1Cn1[se]c2ccccc2c1=O	0.039	0.5	64 µg/mL (≈ 207 µM)	16 µg/mL	
			O=c1c2ccccc2[se]n1-c1ccncc1	0.018	0.75	>= 128 ug ml-1	32 µg/mL	
			Cc1ccc(C(=O)NCCn2[se]c3ccccc3c2=O)cc1	0.076	0.188	>= 128 ug ml-1	8 µg/mL	
			O=c1c2ccccc2[se]n1Cc1cccc(N2CCCCC2)c1	0.043	0.375	>= 128 ug ml-1	16 µg/mL	
			O=C1CC[Se]N1c1ccccc1	0.024	0.75	>= 128 ug ml-1	32 µg/mL	
			O=c1c2ccccc2[se]n1CCN1CCCCC1	0.054	0.375	>= 128 ug ml-1	16 µg/mL	
			O=c1c2ccccc2[se]n1CCC1CCOCC1	0.084	0.188	>= 128 ug ml-1	8 µg/mL	
			O=c1c2ccccc2[se]n1CCNCc1ccccc1	0.084	0.188	>= 128 ug ml-1	8 µg/mL	
			O=c1c2ccccc2[se]n1-c1ccc(CO)cc1	0.054	0.375	>= 128 ug ml-1	16 µg/mL	

From ChEMBL document CHEMBL4673212, “Investigation of synergistic antimicrobial effects of the drug combinations of meropenem and 1,2-benzisoselenazol-3(2H)-one derivatives on carbapenem-resistant Enterobacteriaceae producing NDM-1” (Eur J Med Chem, 2018)
